Residue numbers refer to the chain shown, from its start. Like-named read-outs stand apart in the source and are kept apart here. One block for each compound: values may come before it.
How the values were obtained:
PPARγ = biological target: T1, PPARγ (Mus musculus, UniProt P37238); assay: GW9662 against rosiglitazone-stimulated PPRE-luciferase in Pparb-null astrocytes; assay type: cell-based; settings: GW9662 30 min before rosiglitazone
T1 sequence (P37238 1-505): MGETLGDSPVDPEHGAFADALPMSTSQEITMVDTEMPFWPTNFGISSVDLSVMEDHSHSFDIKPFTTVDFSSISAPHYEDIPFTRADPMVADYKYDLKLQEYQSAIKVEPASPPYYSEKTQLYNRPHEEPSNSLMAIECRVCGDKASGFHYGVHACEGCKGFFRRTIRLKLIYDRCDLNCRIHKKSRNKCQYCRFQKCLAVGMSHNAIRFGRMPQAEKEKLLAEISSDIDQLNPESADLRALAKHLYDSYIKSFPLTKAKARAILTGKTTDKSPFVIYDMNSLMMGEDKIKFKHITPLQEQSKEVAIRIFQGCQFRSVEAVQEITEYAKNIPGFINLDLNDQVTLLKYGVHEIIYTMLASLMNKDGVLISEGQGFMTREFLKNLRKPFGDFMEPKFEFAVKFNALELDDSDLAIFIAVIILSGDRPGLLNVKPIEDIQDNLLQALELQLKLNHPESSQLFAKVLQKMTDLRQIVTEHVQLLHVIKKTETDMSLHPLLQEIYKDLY

FL-Ppara = biological target: T2, FL-Ppara (Mus musculus, UniProt P23204); assay type: cell-based
T2 sequence (P23204 1-468): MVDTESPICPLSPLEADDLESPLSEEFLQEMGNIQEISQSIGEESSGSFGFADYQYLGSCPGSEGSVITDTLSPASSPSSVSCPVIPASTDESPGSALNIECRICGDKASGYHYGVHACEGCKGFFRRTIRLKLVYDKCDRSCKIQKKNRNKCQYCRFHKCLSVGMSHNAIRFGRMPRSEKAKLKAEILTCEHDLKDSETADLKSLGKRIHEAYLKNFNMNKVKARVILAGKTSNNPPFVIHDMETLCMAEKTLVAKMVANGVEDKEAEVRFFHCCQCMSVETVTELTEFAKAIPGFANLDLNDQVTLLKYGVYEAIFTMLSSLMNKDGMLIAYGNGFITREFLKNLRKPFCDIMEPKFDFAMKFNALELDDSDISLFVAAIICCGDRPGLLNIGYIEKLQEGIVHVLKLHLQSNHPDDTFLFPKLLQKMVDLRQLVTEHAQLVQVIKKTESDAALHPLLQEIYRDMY

[1] = tested on: Ppara-null hippocampal neurons; assay: Dendritic spine density; assay type: cell-based, mouse; settings: Ppara-null neurons transduced with lenti-FL-Ppara or lenti-Y464D-Ppara
In short: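 Ppara-null hippocampal neurons were taken from E18 fetuses and treated with 10 μM AraC to remove glia. They were differentiated 9–10 days, then transduced 48 h with lentivirions carrying GFP (vector), FL-Ppara or Y464D-Ppara. Neurons then received vehicle (DMSO) or test compound for 24 h. They were stained with Dylight-554-phalloidin, and spine density was scored by fluorescence microscopy.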

Y314D/Y464D-Ppara = biological target: T3, Y314D/Y464D-Ppara (Mus musculus, UniProt P23204, Y314D/Y464D); assay type: cell-based
T3 sequence (P23204 1-468 Y314D/Y464D): T2 sequence (P23204 1-468) with Y314D, Y464D

Y314D-Ppara = biological target: T4, Y314D-Ppara (Mus musculus, UniProt P23204, Y314D); assay type: cell-based
T4 sequence (P23204 1-468 Y314D): T2 sequence (P23204 1-468) with Y314D

[2] = tested on: PPRE-driven luciferase activity; assay: PPRE-luciferase assay in Ppara-null astrocytes transduced with empty vector; assay type: cell-based, mouse; settings: 4 h
In short: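 Ppara-null astrocytes came from mixed glial cultures of 7-d-old pups. They were transduced 48 h with empty-vector lentivirions and transfected with tk-PPREx3-Luc reporter. After 24 h they were treated with different doses of test compound for 4 h, then luciferase activity was read. Values are mean ± SD of three independent experiments.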

Y464D-Ppara = biological target: T5, Y464D-Ppara (Mus musculus, UniProt P23204, Y464D); assay type: cell-based
T5 sequence (P23204 1-468 Y464D): T2 sequence (P23204 1-468) with Y464D

Compound: O=C(Nc1ccccc1)c1cc([N+](=O)[O-])ccc1Cl [GW9662]
effect on rosiglitazone-mediated PPRE-luciferase activity (PPARγ): Inhibition of rosiglitazone-mediated increase in PPRE-luciferase activity

PPRE-luciferase activity (Y314D/Y464D-Ppara): no luciferase activity
PPRE-luciferase activity (Y314D-Ppara): no luciferase activity
PPRE-luciferase activity (Y464D-Ppara): no luciferase activity
Compound: Cc1cccc(Nc2cc(Cl)nc(SCC(=O)O)n2)c1C [WY14643, reference compound]
PPRE-luciferase reporter activity (FL-Ppara): markedly induced PPRE-luciferase activity
density of dendritic spines [1]: stimulated the density of spines only when Ppara-null neurons were transduced with lenti-FL-Ppara, but not lenti-Y464D-Ppara
PPRE-driven luciferase activity [2]: unable to induce PPRE-luciferase activity

PPRE-luciferase activity (Y314D/Y464D-Ppara; Ppara-null astrocytes transduced with lenti-Y314D/Y464D-Ppara, 4 h): no luciferase activity
PPRE-luciferase activity (Y314D-Ppara; Ppara-null astrocytes transduced with lenti-Y314D-Ppara, 4 h): no luciferase activity
PPRE-luciferase activity (Y464D-Ppara; Ppara-null astrocytes transduced with lenti-Y464D-Ppara, 4 h): no luciferase activity
Compound: CCOC(=O)C(C)(C)Oc1ccc(Cl)cc1 [clofibrate, reference compound]
PPRE-luciferase reporter activity (FL-Ppara; Ppara-null astrocytes transduced with lenti-FL-Ppara, 4 h): markedly induced PPRE-luciferase activity
PPRE-driven luciferase activity [2]: unable to induce PPRE-luciferase activity

Compound: CC(C)OC(=O)C(C)(C)Oc1ccc(C(=O)c2ccc(Cl)cc2)cc1 [fenofibrate]
PPRE-driven luciferase activity [2]: unable to induce PPRE-luciferase activity
